For experiment [1], the system named is Substance-K receptor (Homo sapiens), P21452 [F112A]. Put plainly: Binding affinity against F112A human neurokinin-2 receptor (hNK-2R) using [3H]nepadutant as a radioligand. The method in brief:
(§1)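 Membranes from cells stably transfected with wild-type or mutant hNK-2R, incubated with [3H]nepadutant for 60 min at 20 °C in 50 mM Tris-HCl pH 7.4 containing peptidase inhibitors, 150 mM NaCl, 5 mM MnCl2 and 1 g/L BSA. Competitors ranged 0.3 pM–10 μM. Nonspecific binding was defined with 1 mM unlabeled ligand. Bound label was collected by filtration and counted. Means from ≥3 duplicate experiments.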

Experiment [2] deals with Substance-K receptor (Homo sapiens), P21452 [F293A]. Description: Binding affinity against F293A human neurokinin-2 receptor (hNK-2R) using [3H]nepadutant as a radioligand. The method in brief: as §1
The subject of experiment [3] is Substance-K receptor (Homo sapiens), P21452 [H198A]. Description: Binding affinity against H198A human neurokinin-2 receptor (hNK-2R) using [3H]nepadutant as a radioligand. The method in brief:
as §1

Experiment [4] concerns Substance-K receptor (Homo sapiens), P21452 [Q109A]. Put plainly: Binding affinity against Q109A human neurokinin-2 receptor (hNK-2R) using [3H]nepadutant as a radioligand. In a few lines: as §1
For experiment [5], the system named is Substance-K receptor (Homo sapiens), P21452 [Q166A]. Description: Binding affinity against Q166A human neurokinin-2 receptor (hNK-2R) using [3H]nepadutant as a radioligand. The method in brief:
as §1

The test system of experiment [6] is T1, Substance-K receptor (Homo sapiens), P21452 [S170A].
T1 sequence (whole entry): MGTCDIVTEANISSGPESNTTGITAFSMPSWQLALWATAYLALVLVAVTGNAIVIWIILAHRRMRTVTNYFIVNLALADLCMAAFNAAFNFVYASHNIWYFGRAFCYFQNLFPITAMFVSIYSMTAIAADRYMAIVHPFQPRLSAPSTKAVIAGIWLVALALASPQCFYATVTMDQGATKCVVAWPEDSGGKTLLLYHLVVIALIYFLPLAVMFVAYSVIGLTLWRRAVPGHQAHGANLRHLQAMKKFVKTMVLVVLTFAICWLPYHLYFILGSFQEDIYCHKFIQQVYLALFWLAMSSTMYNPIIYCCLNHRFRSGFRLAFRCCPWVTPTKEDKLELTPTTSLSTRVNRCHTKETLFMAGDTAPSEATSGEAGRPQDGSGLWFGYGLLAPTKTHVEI
Put plainly: Binding affinity against S170A human neurokinin-2 receptor (hNK-2R) using [3H]nepadutant as a radioligand. In a few lines: as §1

Experiment [7] deals with Substance-K receptor (Homo sapiens), P21452 [T171A]. Put plainly: Binding affinity against T171A human neurokinin-2 receptor (hNK-2R) using [3H]nepadutant as a radioligand; UB is undetectable binding. The method in brief:
as §1

Experiment [8] concerns T2, Substance-K receptor (Homo sapiens), P21452 [W263A].
T2 sequence (whole entry): T1 sequence (whole entry) with A170S, W263A
Description: Binding affinity against W263A human neurokinin-2 receptor (hNK-2R) using [3H]nepadutant as a radioligand; UB is Undetectable Binding. In a few lines:
as §1

Experiment [9] concerns the target T3, Substance-K receptor (Homo sapiens) (UniProt P21452).
T3 sequence (whole entry): T1 sequence (whole entry) with A170S
Put plainly: Binding affinity against wild type human Wild-type tachykinin receptor 2 (hNK-2R) using [3H]nepadutant as a radioligand. The method in brief:
as §1

In experiment [10] the test system is Substance-K receptor (Homo sapiens), P21452 [Y107A]. Description: Binding affinity against Y107A human neurokinin-2 receptor (hNK-2R) using [3H]nepadutant as a radioligand. In a few lines:
as §1

Experiment [11] deals with Substance-K receptor (Homo sapiens), P21452 [Y169A]. Description: Binding affinity against Y169A human neurokinin-2 receptor (hNK-2R) using [3H]nepadutant as a radioligand. In a few lines: as §1
The test system of experiment [12] is Substance-K receptor (Homo sapiens), P21452 [Y206F]. Description: Binding affinity against Y206F human neurokinin-2 receptor (hNK-2R) using [3H]nepadutant as a radioligand. In a few lines:
as §1

Experiment [13] relates to T4, Substance-K receptor (Homo sapiens), P21452 [Y266F].
T4 sequence (whole entry): T1 sequence (whole entry) with A170S, Y266F
Put plainly: Binding affinity against Y266F human neurokinin-2 receptor (hNK-2R) using [3H]nepadutant as a radioligand; UB is Undetectable Binding. In a few lines: as §1

In experiment [14] the test system is Substance-K receptor (Homo sapiens), P21452 [Y269A]. Description: Binding affinity against Y269A human neurokinin-2 receptor (hNK-2R) using [3H]nepadutant as a radioligand. The method in brief: as §1
The test system of experiment [15] is Substance-K receptor (Homo sapiens), P21452 [Y289F]. Put plainly: Binding affinity against Y289F human neurokinin-2 receptor (hNK-2R) using [3H]nepadutant as a radioligand. The method in brief:
as §1

For experiment [16], the system named is Substance-K receptor (Homo sapiens), P21452 [Y289T]. Description: Binding affinity against Y289T human neurokinin-2 receptor (hNK-2R) using [3H]nepadutant as a radioligand. In a few lines:
as §1

Experiment [17] concerns T1, Substance-K receptor (Homo sapiens), P21452 [S170A].

Where a chain is given by its changes, count along the chain named. Activity calls are given as the source filed them. No cut-off for these calls is given here. Where a SMILES comes first, the peptide text is derived from it. Bridges are numbered along the chain shown (N, C = ends). [ ]: non-standard residue; d: D form. The star is where a group is joined. NH(β-GlcNAc) = CC(=O)N[C@@H]1[C@@H](O)[C@H](O)[C@@H](CO)O[C@H]1N*; Dap = NC[C@H](N)C(=O)O

Chain of Substance-K receptor (Homo sapiens), P21452 [Y169A] (P21452 whole entry Y169A): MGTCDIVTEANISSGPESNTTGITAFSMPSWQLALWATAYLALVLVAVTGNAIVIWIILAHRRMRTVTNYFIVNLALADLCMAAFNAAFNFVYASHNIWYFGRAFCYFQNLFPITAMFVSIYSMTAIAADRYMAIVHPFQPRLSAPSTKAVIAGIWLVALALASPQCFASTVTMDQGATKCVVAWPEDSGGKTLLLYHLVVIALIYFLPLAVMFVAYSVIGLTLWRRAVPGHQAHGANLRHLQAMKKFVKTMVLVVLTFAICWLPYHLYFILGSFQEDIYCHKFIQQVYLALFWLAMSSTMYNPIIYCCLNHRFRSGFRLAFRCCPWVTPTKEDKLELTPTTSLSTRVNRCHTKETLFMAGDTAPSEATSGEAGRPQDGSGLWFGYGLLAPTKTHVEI
Chain of Substance-K receptor (Homo sapiens), P21452 [H198A] (P21452 whole entry H198A): as the sequence (P21452 whole entry Y169A) above, with A169Y, H198A counted along it
Chain of Substance-K receptor (Homo sapiens), P21452 [F293A] (P21452 whole entry F293A): as the sequence (P21452 whole entry Y169A) above, with A169Y, F293A counted along it
Chain of Substance-K receptor (Homo sapiens), P21452 [Y289T] (P21452 whole entry Y289T): as the sequence (P21452 whole entry Y169A) above, with A169Y, Y289T counted along it
Chain of Substance-K receptor (Homo sapiens), P21452 [Y206F] (P21452 whole entry Y206F): as the sequence (P21452 whole entry Y169A) above, with A169Y, Y206F counted along it
Chain of Substance-K receptor (Homo sapiens), P21452 [F112A] (P21452 whole entry F112A): as the sequence (P21452 whole entry Y169A) above, with F112A, A169Y counted along it
Chain of Substance-K receptor (Homo sapiens), P21452 [Y107A] (P21452 whole entry Y107A): as the sequence (P21452 whole entry Y169A) above, with Y107A, A169Y counted along it
Chain of Substance-K receptor (Homo sapiens), P21452 [Q166A] (P21452 whole entry Q166A): as the sequence (P21452 whole entry Y169A) above, with Q166A, A169Y counted along it
Chain of Substance-K receptor (Homo sapiens), P21452 [T171A] (P21452 whole entry T171A): as the sequence (P21452 whole entry Y169A) above, with A169Y, T171A counted along it
Chain of Substance-K receptor (Homo sapiens), P21452 [Q109A] (P21452 whole entry Q109A): as the sequence (P21452 whole entry Y169A) above, with Q109A, A169Y counted along it
Chain of Substance-K receptor (Homo sapiens), P21452 [Y269A] (P21452 whole entry Y269A): as the sequence (P21452 whole entry Y169A) above, with A169Y, Y269A counted along it
Chain of Substance-K receptor (Homo sapiens), P21452 [Y289F] (P21452 whole entry Y289F): as the sequence (P21452 whole entry Y169A) above, with A169Y, Y289F counted along it

For the molecule `CC(=O)N[C@@H]1[C@@H](O)[C@H](O)[C@@H](CO)O[C@H]1NC(=O)C[C@@H]1NC(=O)[C@H](CC(C)C)NC(=O)[C@@H]2CNC(=O)C[C@H](NC1=O)C(=O)N[C@@H](Cc1c[nH]c3ccccc13)C(=O)N[C@@H](Cc1ccccc1)C(=O)N2` (cyclo(D(NH(β-GlcNAc))DWF[Dap]L); lactam 2-5), the KD/Ki stood at 22.1 nM in experiment [1]; 7.4 nM in [2]; 11.5 nM in experiment [3]; 0.85 nM in [4]; 3.5 nM in experiment [5]; 1.5 nM in experiment [6]. Moreover, the KD/Ki in experiment [9] is 4 nM; in experiment [10], 0.75 nM; in experiment [11], 4.1 nM; in [12], 1.1 nM; in experiment [14] it was 19 nM; in [15], 2.9 nM. Also, the figures for the KD/Ki in [16] and in experiment [17] were 11.2 nM and 1.9 nM, respectively. For the same molecule, the UB entry in experiment [7], in experiment [8] and in [13] was “inactive” in each case.

For the origin of these results see ChEMBL document CHEMBL1135528, “Monocyclic human tachykinin NK-2 receptor antagonists as evolution of a potent bicyclic antagonist: QSAR and site-directed mutagenesis studies” (J Med Chem, 2002).
